Measurements: ChEMBL document CHEMBL3817776, “Discovery and Structure-Activity Relationships of the Neoseptins: A New Class of Toll-like Receptor-4 (TLR4) Agonists” (J Med Chem, 2016)
Activity calls are given as the source filed them. Unless noted, the rule behind the calls is not given here.

What was measured:
Toll-like receptor 4 = target: T1, Toll-like receptor 4 (Mus musculus, UniProt Q9QUK6); assay: (§1) Agonist activity at TLR4 in C57BL/6J mouse macrophages assessed as stimulation of TNFalpha release after 4 hrs by ELISA
T1 sequence (Q9QUK6 whole entry): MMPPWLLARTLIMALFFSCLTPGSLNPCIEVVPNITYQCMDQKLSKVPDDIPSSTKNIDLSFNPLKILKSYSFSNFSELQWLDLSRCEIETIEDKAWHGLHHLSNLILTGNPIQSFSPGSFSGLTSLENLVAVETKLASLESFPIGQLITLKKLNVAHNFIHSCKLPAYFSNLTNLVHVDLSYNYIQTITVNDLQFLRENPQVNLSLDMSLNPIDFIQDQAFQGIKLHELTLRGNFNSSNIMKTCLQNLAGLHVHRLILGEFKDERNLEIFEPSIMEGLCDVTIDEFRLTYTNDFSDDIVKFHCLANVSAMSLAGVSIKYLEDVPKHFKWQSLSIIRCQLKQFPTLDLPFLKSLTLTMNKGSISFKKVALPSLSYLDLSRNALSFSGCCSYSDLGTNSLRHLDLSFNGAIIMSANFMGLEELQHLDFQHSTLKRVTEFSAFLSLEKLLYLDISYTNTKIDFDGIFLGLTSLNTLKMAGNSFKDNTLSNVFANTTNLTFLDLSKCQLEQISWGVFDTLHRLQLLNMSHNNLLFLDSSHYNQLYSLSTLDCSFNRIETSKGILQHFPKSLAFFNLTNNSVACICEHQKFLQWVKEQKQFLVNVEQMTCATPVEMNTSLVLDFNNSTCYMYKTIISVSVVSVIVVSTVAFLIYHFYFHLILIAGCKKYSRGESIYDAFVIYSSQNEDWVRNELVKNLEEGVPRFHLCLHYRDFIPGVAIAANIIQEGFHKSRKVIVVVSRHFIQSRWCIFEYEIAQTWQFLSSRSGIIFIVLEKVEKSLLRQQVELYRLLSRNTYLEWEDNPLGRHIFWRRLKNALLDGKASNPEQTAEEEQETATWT
Outline: (§2)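 Peritoneal macrophages from wild-type C57BL/6J mice, collected by PBS lavage and cultured in DMEM/10% FBS at 37 °C, 5% CO2. Seeded at 1 × 10^5 cells/well and treated 4 h with compound in DMSO (0.5% final) beside ultra-pure LPS and DMSO controls. Supernatant TNF-α measured by ELISA; mean of triplicates.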

[1] = target: T2, Toll-like receptor 4 (Mus musculus) (UniProt Q9QUK6); assay: as §1; outline: as §2
T2 sequence (whole entry): T1 sequence (Q9QUK6 whole entry)

[2] = target: T2, Toll-like receptor 4 (Mus musculus); assay: Agonist activity at TLR4 in C57BL/6J mouse macrophages assessed as stimulation of TNFalpha release at 50 uM after 4 hrs by ELISA; outline: as §2
Mus musculus [3] = assay: Adjuvant activity in C57BL/6J mouse assessed as increase in OVA-specific IgG3 levels at 250 mg/kg, im after 21 days by ELISA; type: functional, organism-based
Outline: (§3)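 C57BL/6 mice, 4 per group, immunized i.m. with 100 µg ovalbumin (endotoxin <1 EU/mg) plus compound in propylene glycol vehicle, or vehicle alone. OVA-specific IgG subclasses in serum titrated by ELISA at day 21. Mean ± SEM.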

Macrophage [4] = assay: Induction of TNFalpha release in TLR3 deficient C57BL/6J mouse macrophages at 50 uM after 4 hrs by ELISA; type: functional, cell-based
Outline: (§4)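 Macrophages taken from mice carrying disabling germline mutations or knockouts in TLR or signaling-pathway genes. Exposed to compound at 50 µM; TNF-α released into the medium measured by ELISA. Results representative of two independent experiments; error bars SEM.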

Mus musculus [5] = assay: Adjuvant activity in C57BL/6J mouse assessed as increase in OVA-specific IgG2a levels at 250 mg/kg, im after 21 days by ELISA; type: functional, organism-based; outline: as §3
Macrophage [6] = assay: Induction of TNFalpha release in C57BL/6J mouse macrophages harboring TLR6 int/int mutant at 50 uM after 4 hrs by ELISA; type: functional, cell-based; outline: as §4
Macrophage [7] = assay: Induction of TNFalpha release in C57BL/6J mouse macrophages harboring CD14 hdl/hdl mutant at 50 uM after 4 hrs by ELISA; type: functional, cell-based; outline: as §4
Macrophage [8] = assay: Induction of TNFalpha release in C57BL/6J mouse macrophages harboring TLR9 CpG3/CpG3 mutant at 50 uM after 4 hrs by ELISA; type: functional, cell-based; outline: as §4
[9] = target: T2, Toll-like receptor 4 (Mus musculus); assay: Agonist activity at TLR4 receptor in C57BL/6J mouse macrophages harboring Irak4 otiose/otiose mutant assessed as induction of TNFalpha release at 50 uM after 4 hrs by ELISA; outline: as §4
[10] = target: T2, Toll-like receptor 4 (Mus musculus); assay: Agonist activity at TLR4 receptor in LY96 deficient C57BL/6J mouse macrophages assessed as induction of TNFalpha release at 50 uM after 4 hrs by ELISA; outline: as §4
[11] = target: T2, Toll-like receptor 4 (Mus musculus); assay: Agonist activity at TLR4 receptor in C57BL/6J mouse macrophages harboring Ticam1 Lps2/Lps2 mutant assessed as induction of TNFalpha release at 50 uM after 4 hrs by ELISA; outline: as §4
Mus musculus [12] = assay: Adjuvant activity in C57BL/6J mouse assessed as increase in OVA-specific IgG1 levels up to 250 mg/kg, im after 21 days by ELISA; type: functional, organism-based; outline: as §3
Macrophage [13] = assay: Induction of TNFalpha release in C57BL/6J mouse macrophages harboring TLR2 ingd/ingd mutant at 50 uM after 4 hrs by ELISA; type: functional, cell-based; outline: as §4
[14] = target: T2, Toll-like receptor 4 (Mus musculus); assay: Agonist activity at TLR4 receptor in C57BL/6J mouse macrophages harboring MYD88 poc/poc mutant assessed as induction of TNFalpha release at 50 uM after 4 hrs by ELISA; outline: as §4
Mus musculus [15] = organism: Mus musculus; assay: Agonist activity at TLR4 lps3/lps3 mutant in C57BL/6J mouse macrophages assessed as stimulated release of TNFalpha after 4 hrs by ELISA; outline: as §4
[16] = target: T2, Toll-like receptor 4 (Mus musculus); assay: Agonist activity at TLR4 receptor in C57BL/6J mouse macrophages harboring Ikbkg panr2/Y mutant assessed as induction of TNFalpha release at 50 uM after 4 hrs by ELISA; outline: as §4
Mus musculus [17] = assay: Adjuvant activity in C57BL/6J mouse assessed as increase in OVA-specific IgG2b levels at 250 mg/kg, im after 21 days by ELISA; type: functional, organism-based; outline: as §3
Macrophage [18] = assay: Induction of TNFalpha release in C57BL/6J mouse macrophages harboring TLR7 rsq1/rsq1 mutant at 50 uM after 4 hrs by ELISA; type: functional, cell-based; outline: as §4

EC50 (Toll-like receptor 4) [µM] | Activity [1] | Activity [2] | Activity [9] | Activity [10] | Activity [11] | Activity [14] | Activity (Mus musculus [15]) | Activity [16] | Compound | Activity (Mus musculus [3]) | Activity (Macrophage [4]) | Activity (Mus musculus [5]) | Activity (Macrophage [6]) | Activity (Macrophage [7]) | Activity (Macrophage [8]) | Activity (Mus musculus [12]) | Activity (Macrophage [13]) | Activity (Mus musculus [17]) | Activity (Macrophage [18])
20.7 | Dose-dependent effect |  |  |  |  |  |  |  | CC(C)(C)OC(=O)[C@H](CCc1ccccc1)NC(=O)c1ccc(N)c(OCCc2ccc(O)cc2)c1 |  |  |  |  |  |  |  |  |  | 
22.2 |  | Active |  |  |  |  |  |  | COc1ccc(CC[C@H](NC(=O)c2ccc(N)c(CCc3ccc(O)cc3)c2)C(=O)OC(C)(C)C)cc1 |  |  |  |  |  |  |  |  |  | 
18.5 | Dose-dependent effect |  | inactive | inactive | inactive | inactive | inactive | inactive | CC(C)(C)OC(=O)[C@H](CCc1ccccc1)NC(=O)c1ccc(N)c(CCc2ccc(O)cc2)c1 | Active | Active | Active | Active | Active | Active | Dose-dependent effect | Active | Active | Active
